Measurements taken from PMC8106974 (Psychopharmacology, 2020).
Where a name gives a salt, the structure may show the parent alone.

Tests used:
Type in all cases: in vivo
[1] = tested on: male CD-1 mice; test: Warm-water tail-withdrawal assay of acute thermal nociception, i.v.
[2] = tested on: male CD-1 mice; test: CFA-induced tactile allodynia, von Frey; conditions: i.v.
[3] = tested on: male CD-1 mice; test: Warm-water tail-withdrawal assay of acute thermal nociception, p.o.
[4] = tested on: male Sprague Dawley rats; test: SNL-induced tactile allodynia, von Frey; conditions: i.v.
In short: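 Male Sprague Dawley rats (250–350g) were tested 7 days after SNL surgery, with a fresh baseline taken before dosing. Test compound, comparator or saline followed that baseline. Von Frey up-down method: start at 2 g, each filament applied once for 5 sec, 1 min between stimuli. Positive response was rapid left hind paw withdrawal or licking. Testing ran at 15–180 min post-dose, or until post-SNL baseline.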

[5] = tested on: male CD-1 mice; test: Antagonist; conditions: naltrindole 10 mg/kg s.c., -10 min, DPDPE 30 nmol i.c.v.

## CN1CC[C@]23c4c5ccc(O)c4O[C@H]2[C@@H](O)C=C[C@H]3[C@H]1C5 [morphine, Morphine sulfate]
[1]; BBI-11008 3.2-100 mg/kg, morphine 1-10 mg/kg
  duration of peak antinociception: ~ 60 min
[1]; tail withdrawal (discussion)
  duration of peak effect: ~ 1 hr
[1]; within the dose ranges tested
  overall duration of effect: ~ 120 min
[2]; CFA model, mice (discussion)
  duration of peak effect: 30 to 45 min
[2]; mice, 24 hr after CFA, BBI-11008 10-32 mg/kg, morphine 1-3.2 mg/kg
  time of peak effects, reversal of tactile allodynia: 15 to 30 min
[2]; mice, BBI-11008 32 mg/kg, morphine 3.2 mg/kg, withdrawal threshold vs time
  Area under the Curve (duration of effect, peak dose): 12.85
[3]; tail withdrawal (discussion)
  duration of peak effect: ~ 2 hr
[3]; within the dose ranges tested
  overall duration of effect: ~ 180 min

## NCC1(CC(=O)O)CCCCC1 [gabapentin]
[4]; SNL model, rats (discussion)
  time of peak effects: ~ 90 min
[4]; rats, 7 days after SNL, BBI-11008 18 mg/kg, gabapentin 56 mg/kg
  Area under the Curve (duration of effect, peak dose): 130.2

## [D-Pen^2,D-Pen^5]enkephalin [DPDPE]
[5]
  effect of NTI pretreatment on antinociceptive effects: fully blocked
